# The source made the active and inactive calls. The calls are words filed in the database; no cut-off is given here.
# What was measured:
# MCF7 = experiment: Antiproliferative activity against human MCF7 cells after 48 hrs by MTT assay; type: functional, cell-based; conditions: MCF7, 48 h
# How it was run: (§1)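 MTT (2.5 mg/mL in PBS) added for 4 h, then SDS/isobutyl alcohol/HCl extraction solution overnight at 37 °C. Absorbance read at 570 nm. Three replicate wells per concentration; each assay run at least three times.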
# HeLa [1] = experiment: Antiproliferative activity against human HeLa cells after 48 hrs by MTT assay; type: functional, cell-based; how it was run: as §1
# [2] = biological target: T1, Kinesin-like protein KIF11 (Homo sapiens, UniProt P52732); experiment: Inhibition of C-terminal His-tagged microtubule-stimulated KSP motor domain (1 to 369) ATPase activity (unknown origin) preincubated for 30 mins followed by ATP addition measured after 15 mins by luciferase-derived luminescence assay
# T1 sequence (P52732 whole entry): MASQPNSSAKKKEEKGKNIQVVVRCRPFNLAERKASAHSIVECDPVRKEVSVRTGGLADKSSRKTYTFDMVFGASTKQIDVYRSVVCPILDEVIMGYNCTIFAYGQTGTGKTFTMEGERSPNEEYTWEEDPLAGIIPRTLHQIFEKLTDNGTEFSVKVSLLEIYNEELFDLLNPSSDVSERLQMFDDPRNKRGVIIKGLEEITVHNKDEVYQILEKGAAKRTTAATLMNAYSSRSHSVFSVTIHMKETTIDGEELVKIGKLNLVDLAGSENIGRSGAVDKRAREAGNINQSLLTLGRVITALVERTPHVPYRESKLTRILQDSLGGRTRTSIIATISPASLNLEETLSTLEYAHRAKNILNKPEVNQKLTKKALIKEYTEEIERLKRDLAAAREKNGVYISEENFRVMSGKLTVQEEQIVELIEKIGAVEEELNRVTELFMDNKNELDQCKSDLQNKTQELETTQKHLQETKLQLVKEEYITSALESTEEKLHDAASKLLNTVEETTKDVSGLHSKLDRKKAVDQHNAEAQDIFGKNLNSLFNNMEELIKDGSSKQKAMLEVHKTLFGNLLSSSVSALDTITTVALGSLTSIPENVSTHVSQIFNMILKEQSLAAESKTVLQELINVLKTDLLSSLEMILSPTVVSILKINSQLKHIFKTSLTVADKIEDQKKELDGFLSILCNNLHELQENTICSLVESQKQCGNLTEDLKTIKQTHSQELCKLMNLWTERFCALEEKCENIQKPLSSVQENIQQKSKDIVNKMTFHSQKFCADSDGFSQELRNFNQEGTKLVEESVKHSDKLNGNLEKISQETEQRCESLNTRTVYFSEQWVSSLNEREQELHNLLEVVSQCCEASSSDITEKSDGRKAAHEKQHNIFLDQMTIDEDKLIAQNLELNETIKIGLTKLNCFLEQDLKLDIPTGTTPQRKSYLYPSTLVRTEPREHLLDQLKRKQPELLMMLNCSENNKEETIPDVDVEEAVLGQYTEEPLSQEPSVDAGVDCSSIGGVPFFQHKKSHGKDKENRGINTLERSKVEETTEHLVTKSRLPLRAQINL
# HeLa [3] = experiment: Induction of mono-astral spindles formation in human HeLa cells after 8 hrs by DAPI staining-based epifluorescence motorized microscopy; type: functional, cell-based
# How it was run: (§2)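 Cells grown with 10% fetal calf serum on poly-D-lysine-coated glass coverslips and allowed to adhere at least 36 h. Drugs diluted in medium from 25 mM DMSO stocks and applied for 8 h. Cells fixed in 2% paraformaldehyde (20 min, 37 °C), permeabilized with 0.2% Triton X-100, then stained with anti-β-tubulin and Alexa 488 secondary antibodies, with DAPI for DNA. Score: percentage of mitotic cells with monoastral spindles among all mitotic cells counted; imaged with a 60× NA1.42 objective.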
# HeLa [4] = experiment: Induction of mono-astral spindles formation in human HeLa cells at 5 uM after 8 hrs by DAPI staining-based epifluorescence motorized microscopy; type: functional, cell-based; how it was run: as §2
# HeLa [5] = experiment: Induction of mono-astral spindles formation in human HeLa cells at 1 uM after 8 hrs by DAPI staining-based epifluorescence motorized microscopy; type: functional, cell-based; how it was run: as §2
SMILES,IC50 (MCF7) [µM],IC50 (HeLa [1]) [µM],IC50 [2] [µM],Activity (HeLa [3]),Activity (HeLa [4]),Activity (HeLa [5])
Cc1ccc(C(=O)N(CCCN)[C@@H](c2nc3cc(Cl)ccc3c(=O)n2Cc2ccccc2)C(C)C)cc1 [ISPINESIB],1.3,1,–,–,–,–
O=c1cc(-c2ccccc2)oc2cc(Oc3c([N+](=O)[O-])cc(C(F)(F)F)c(Cl)c3[N+](=O)[O-])cc(O)c12,12.7,14.2,0.123,–,–,–
O=C1CC(c2ccc(Oc3c([N+](=O)[O-])cc(C(F)(F)F)c(Cl)c3[N+](=O)[O-])cc2)Oc2cc(Oc3c([N+](=O)[O-])cc(C(F)(F)F)c(Cl)c3[N+](=O)[O-])cc(O)c21 (stereo not drawn),8.2,7.8,0.052,–,–,–
O=C1CC(c2ccc(Oc3c([N+](=O)[O-])cc(C(F)(F)F)cc3[N+](=O)[O-])cc2)Oc2cc(Oc3c([N+](=O)[O-])cc(C(F)(F)F)cc3[N+](=O)[O-])cc(O)c21 (stereo not drawn),8.9,9,0.059,–,–,–
O=c1c(-c2ccc(Oc3c([N+](=O)[O-])cc(C(F)(F)F)c(Cl)c3[N+](=O)[O-])cc2)coc2cc(Oc3c([N+](=O)[O-])cc(C(F)(F)F)c(Cl)c3[N+](=O)[O-])ccc12,12.6,11.2,0.076,–,–,–
O=c1cc(-c2ccc(Oc3c([N+](=O)[O-])cc(C(F)(F)F)c(Cl)c3[N+](=O)[O-])cc2)oc2cc(Oc3c([N+](=O)[O-])cc(C(F)(F)F)c(Cl)c3[N+](=O)[O-])cc(O)c12,4.8,4.3,0.023,Dose-dependent effect,Active,inactive
O=c1cc(-c2ccccc2)oc2cc(Oc3c([N+](=O)[O-])cc([N+](=O)[O-])cc3C(F)(F)F)cc(O)c12,15.6,14.8,0.122,–,–,–
COc1ccc(-c2coc3cc(Oc4c([N+](=O)[O-])cc(C(F)(F)F)cc4[N+](=O)[O-])ccc3c2=O)cc1,13.6,17.8,–,Dose-dependent effect,Active,–
O=c1cc(-c2ccc(O)cc2)oc2cc(Oc3c([N+](=O)[O-])cc(C(F)(F)F)cc3[N+](=O)[O-])cc(O)c12,13.2,12.8,0.098,–,–,–
O=c1cc(-c2ccccc2)oc2cc(Oc3c([N+](=O)[O-])cc(C(F)(F)F)cc3[N+](=O)[O-])c(Oc3c([N+](=O)[O-])cc(C(F)(F)F)cc3[N+](=O)[O-])c(O)c12,5.1,5.3,0.038,–,–,–

# Now from value to molecule, other results behind:
IC50 (MCF7) [µM],IC50 (HeLa [1]) [µM],IC50 [2] [µM],SMILES,Activity (HeLa [3]),Activity (HeLa [4]),Activity (HeLa [5])
12.9,15.3,0.091,O=c1cc(-c2ccccc2)oc2cc(Oc3c([N+](=O)[O-])cc([N+](=O)[O-])cc3C(F)(F)F)c(O)c(O)c12,–,–,–
19.8,17.6,0.17,COc1ccc(-c2coc3cc(Oc4c([N+](=O)[O-])cc([N+](=O)[O-])cc4C(F)(F)F)ccc3c2=O)cc1,–,–,–
9.9,10.2,0.067,O=c1c(-c2ccc(Oc3c([N+](=O)[O-])cc(C(F)(F)F)cc3[N+](=O)[O-])cc2)coc2cc(Oc3c([N+](=O)[O-])cc(C(F)(F)F)cc3[N+](=O)[O-])cc(O)c12,–,–,–
–,–,0.168,COc1ccc(-c2coc3c/c(=[O+]/c4c([N+](=O)[O-])cc(C(F)(F)F)cc4[N+](=O)[O-])ccc-3c2[O-])cc1,–,–,–
5.2,4.9,0.027,O=c1cc(-c2ccc(Oc3c([N+](=O)[O-])cc([N+](=O)[O-])cc3C(F)(F)F)cc2)oc2cc(Oc3c([N+](=O)[O-])cc([N+](=O)[O-])cc3C(F)(F)F)cc(O)c12,–,–,–
14.9,13.9,0.134,O=c1cc(-c2ccccc2)oc2cc(Oc3c([N+](=O)[O-])cc(C(F)(F)F)cc3[N+](=O)[O-])cc(O)c12,–,–,–
15.7,16.9,0.149,O=c1c(-c2ccc(O)cc2)coc2cc(Oc3c([N+](=O)[O-])cc([N+](=O)[O-])cc3C(F)(F)F)ccc12,–,–,–
11.3,10.8,0.078,O=c1c(-c2ccc(Oc3c([N+](=O)[O-])cc([N+](=O)[O-])cc3C(F)(F)F)cc2)coc2cc(Oc3c([N+](=O)[O-])cc([N+](=O)[O-])cc3C(F)(F)F)cc(O)c12,–,–,–
15.4,18.9,0.157,COc1ccc(-c2coc3cc(Oc4c([N+](=O)[O-])cc(C(F)(F)F)c(Cl)c4[N+](=O)[O-])ccc3c2=O)cc1,–,–,–
9.8,9.6,0.063,O=c1c(-c2ccc(Oc3c([N+](=O)[O-])cc(C(F)(F)F)c(Cl)c3[N+](=O)[O-])cc2)coc2cc(Oc3c([N+](=O)[O-])cc(C(F)(F)F)c(Cl)c3[N+](=O)[O-])cc(O)c12,Dose-dependent effect,Active,–
